Screens: PubChem, The Scripps Research Institute Molecular Screening Center
A selection: hits, their analogues and other compounds. The true share with any hit is near 1.9%.
TDP2 absorb: human TDP2 enzyme inhibitors, primary screen, biochemical, epi absorbance, recombinant enzyme. T5PNP hydrolysis, p-nitrophenol absorbance 415 nm. inhibition, % at 12.8 µM. 370,000 compounds, 0.34% hits. AID 720702, 2013;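 active = inhibition above the mean of all tested compounds plus 3 SD, set per campaign, cut at about 25% in these data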
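Test system: human TDP2 enzyme; Input: 120 nM TDP2 per well; Buffer or medium: Mg2+-containing Tris-HCl buffer, pH 7.5; Reagent: 5 mM T5PNP; Dosing: 12.8 µM single point, 1% DMSO; Incubation: reaction 2 h, 37 °C; Detection: p-Nitrophenol epi absorbance; Read-out: % inhibition relative to enzyme-containing and enzyme-free wells; Replicates: single well per compound.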
DDE Tn7 FP inh: inhibitors of Tn7 peptide binding to fibrin DD(E), primary screen, biochemical, fluorescence polarization, human fibrin, Tn7 probe. Fibrinogen beta chain (Homo sapiens), P02675. FP displacement of FITC-Tn7 peptide from fibrin DD(E); 0% = median of compound wells per plate. inhibition, % at 8.3 µM. 370,000 compounds, 0.13% hits;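 active = inhibition above the mean of compounds falling within the control limits plus 3 SD of them, cut at about 14% in these data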
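Test system: human clot-derived fibrin DD(E) complex / Quantity: 2 µM final DD(E) protein / Incubation: 10 min plus 3 h, room temperature / Measured by: fluorescence polarization / Benchmarks: high control of 10 µM Aha-Tn7 peptide / Replicates: singlicate testing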
MBD2 inh: inhibitors of MBD2 binding to methylated DNA, primary screen, biochemical, TR-FRET, DNA-binding domain, human | MBD2 binding to methylated oligonucleotide | inhibition, % at 4.4 µM | Methyl-CpG-binding domain protein 2 (Homo sapiens), Q9UBB5 | 370,000 compounds, 0.31% hits; in the data active = inhibition above about 13%
Target sequence (Q9UBB5 whole entry, looked up, the tested form may be a part): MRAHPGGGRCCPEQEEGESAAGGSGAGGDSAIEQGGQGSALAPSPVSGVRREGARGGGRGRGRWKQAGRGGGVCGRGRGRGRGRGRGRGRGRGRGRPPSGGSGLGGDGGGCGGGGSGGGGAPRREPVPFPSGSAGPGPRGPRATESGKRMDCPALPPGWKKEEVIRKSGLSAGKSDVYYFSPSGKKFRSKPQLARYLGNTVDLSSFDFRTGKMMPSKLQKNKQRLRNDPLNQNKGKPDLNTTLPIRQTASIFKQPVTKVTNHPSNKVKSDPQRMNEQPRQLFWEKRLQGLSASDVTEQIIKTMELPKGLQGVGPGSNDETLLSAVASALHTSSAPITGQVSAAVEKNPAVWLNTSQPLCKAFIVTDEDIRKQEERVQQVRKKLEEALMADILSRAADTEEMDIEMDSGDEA
UHRF1 MBD2 ctr: UHRF1 methylated DNA binding inhibitors, primary screen, counter-screen for MBD2 inhibitor project, biochemical, TR-FRET, human UHRF1, single concentration; E3 ubiquitin-protein ligase UHRF1 (Homo sapiens), Q96T88; inhibition, % at 4.4 µM; 370,000 compounds, 0.75% hits; AID 687016, 2013; UHRF1 binding to methylated oligo; in the data active = inhibition above about 21%;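 note: UHRF1 SRA domain binding a hemimethylated CpG hairpin DNA probe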
DDE Tn6 FP inh: inhibitors of Tn6 peptide binding to fibrin DD(E), primary screen, biochemical, fluorescence polarization, human fibrin, Tn6 probe | Fibrinogen beta chain (Homo sapiens), P02675 | Fibrin DD(E) TRITC-Tn6 fluorescence polarization displacement | inhibition, % at 8.3 µM | 370,000 compounds, 0.21% hits | AID 720509, 2013;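 active = inhibition above a per-campaign cutoff: mean of compounds within control limits plus 3 SD, cut at about 15% in these data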
LEDGF integ inh: blockers of LEDGF/p75-dependent integrase strand transfer – biochemical, TR-FRET, high throughput, primary screen; HIV-1 integrase (with human LEDGF/p75); TR-FRET IN-LEDGF/p75 DNA integration, Eu/Cy5; inhibition, % at 3.7 µM; 370,000 compounds, 0.64% hits; AID 743269, 2014;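 active = inhibition above the screen-wide mean plus 3 SD, cut at about 13% in these data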;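 note: signal is the Cy5 over europium emission ratio at 671 and 618 nm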
DDE Tn6 FP ctr: DD(E)-Tn6 binding inhibition, counter-screen | shares compounds with DDE Tn6 FP inh | Fibrin DD(E), TRITC-Tn6 fluorescence polarization displacement; 0% = median of compound wells, not DMSO | inhibition, % at 8.3 µM | 680 compounds, 2% hits | AID 720621;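 active = inhibition above the mean of test compounds lying between the control limits plus 3 SD of those, cut at about 14% in these data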
Tn6 DDE conf: inhibitors of Tn6 peptide binding to fibrin DD(E), confirmation, biochemical, fluorescence polarization, human fibrin, Tn6 probe; shares compounds with DDE Tn6 FP inh; FP displacement of TRITC-Tn6 peptide from DD(E); 0% = per-plate median of test wells; inhibition, % at 8.3 µM; 680 compounds, 10% hits; AID 720631, 2013;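 active = inhibition above the mean of compounds lying within the control limits plus 3 SD, cut at about 16% in these data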
Hits are given with their value; i = inactive; nt = no result given.

SMILES	TDP2 absorb	DDE Tn7 FP inh	MBD2 inh	UHRF1 MBD2 ctr	DDE Tn6 FP inh	LEDGF integ inh	DDE Tn6 FP ctr	Tn6 DDE conf
NS(=O)(=O)c1ccc(Nc2ccc3cc(S(=O)(=O)N4CCCCC4)ccc3n2)cc1	i	i	i	i	36.1	i	i	i
NC(=O)C1(N2CCCCC2)CCN(C(=O)CSc2nc3ccccc3s2)CC1	i	i	i	i	16.7	i	i	i
c1ccc(Cc2cnc(N3CCN(Cc4ccc5c(c4)OCCO5)CC3)nc2)cc1	i	i	i	i	i	i	nt	nt
CCCCC(CC)C(=O)N1CCN(C(=O)c2ccco2)CC1 (centres undefined)	i	i	i	i	16.6	i	i	i
COc1ccc2nc(NC(=O)CSC3=NCCS3)sc2c1	i	i	i	i	i	i	nt	nt
COc1ccccc1C(=O)N1CCC2CCNC2C1 (centres undefined)	i	i	i	i	i	i	nt	nt
COc1ccc(C(=O)NCCC(C)C)cc1S(=O)(=O)N1CCOCC1	i	i	i	i	i	i	nt	nt
COCCCNC(=O)C[C@H]1C[C@@]2(C(=O)OC)C(=C[C@H](COCc3ccccc3)O[C@@H]2C)N(CCC2=CCCCC2)C1=O	i	i	i	i	i	i	nt	nt
COC(=O)COC(=O)c1ccc(Oc2nc(OC)nc(N(C)C)n2)cc1	i	i	i	i	20.6	i	i	i
COc1ccc(C(C(=O)NCC2CCCO2)N(C(=O)Cn2nnc3ccccc32)c2ccc(NC(C)=O)cc2)cc1 (centres undefined)	i	i	i	i	i	i	nt	nt
N#Cc1ccc(NC(=O)CSc2n[nH]c(=O)n2C2CC2)cc1	i	i	i	i	16.1	i	i	i
CCOC(=O)C1CCCN(c2c(NCCc3ccc(C)cc3)c(=O)c2=O)C1 (centres undefined)	i	i	i	i	17.3	i	i	i
O=C(Nc1c(-c2ccccc2)[nH][nH]c1=O)c1ccc2ccccc2c1	i	i	i	i	i	i	nt	nt
Cc1ccc(-c2nc3ccc(Br)cn3c2CC(C)(C)C)cc1	i	i	i	i	i	i	nt	nt
COc1ccc(CNC(=O)c2sc(=O)n(Cc3cc(Cl)ccc3OC)c2C)cc1	i	i	i	i	i	i	nt	nt
CC1CCN(C(=O)c2ccc(S(=O)(=O)N3CCCCCC3)cc2)CC1	i	i	i	i	i	i	nt	nt
Cc1cccc(C)c1-n1nnnc1C1(C)CN(S(C)(=O)=O)CC(=O)N1Cc1ccc(F)cc1 (centres undefined)	i	i	i	i	16.0	i	i	i
CCC(Sc1nc2ncccc2[nH]1)C(=O)NC1CCCC1 (centres undefined)	i	i	i	i	18.0	i	i	i
O=c1[nH]nc(CNc2ccc(O)cc2)c2ccccc12	i	i	i	i	15.7	i	i	i
Cc1cc2cc(CNC(=O)c3ccc(S(=O)(=O)N(C)C)cc3)ccc2n1C	i	i	i	i	65.4	i	i	i
CCCOc1ccc(-c2cc(C(C)=O)c3n(c2=O)CCC3)cc1	i	i	i	i	i	i	nt	nt
CCC[C@H]1[C@@H](NC(=S)Nc2ccccc2Cl)CC[C@@]23CCCN2C(=O)CCC[C@@H]13	i	i	i	i	i	i	nt	nt
O=S1(=O)N[C@@H](Cc2ccccc2)COc2cccc(NCCO)c21	i	i	i	i	i	i	nt	nt
O=c1[nH]nc(Cc2ccc(Cl)cc2)c2ccccc12	i	i	i	i	15.4	i	i	i
O=C(Nc1ccc(Cl)cc1)c1csc(-c2ccccc2)n1	i	i	i	i	28.2	i	i	26.4
SMILES	TDP2 absorb	DDE Tn7 FP inh	MBD2 inh	UHRF1 MBD2 ctr	DDE Tn6 FP inh	LEDGF integ inh	DDE Tn6 FP ctr	Tn6 DDE conf
COCCCNc1nc2c(c(=O)[nH]c(=O)n2C)n1CC(O)COc1ccccc1C (centres undefined)	i	i	i	i	17.1	i	i	i
CCCCN1CCN(C(=O)C2CCN(S(=O)(=O)c3ccc4[nH]c(=O)oc4c3)CC2)CC1	i	i	i	i	i	i	nt	nt
O=S1(=O)c2c(cccc2N2CC[C@@H](O)C2)OCCCN1C1CC1	i	i	i	i	i	i	nt	nt
COc1cccc(C(=O)NC2CC3CCCC(C2)N3CC(=O)Nc2ccc(N(C)C)cc2)c1 (centres undefined)	i	i	i	i	i	i	nt	nt
Cc1ccc(C(=O)N2[C@@H]3CN(C)C(=O)[C@@]2(Cc2ccccc2)[C@H]2C(=O)N(C)C(=O)[C@@H]32)cc1	i	i	i	i	15.9	i	i	i
O=C(O)CCN(Cc1ccccc1)S(=O)(=O)c1ccc(Cl)cc1F	i	i	i	i	15.6	i	i	i
CN1NC(=O)c2ccccc2NC1=S	i	i	i	i	i	i	nt	nt
CCCC(=O)Nc1ccc2oc(-c3cncc(Br)c3)nc2c1	i	i	i	i	i	i	nt	nt
CNC[C@@H]1OCc2ccccc2-c2c(n(C)c3ccccc23)C(=O)N([C@@H](C)CO)C[C@@H]1C	i	i	i	i	i	i	nt	nt
COc1ccc(C(=O)CSc2nnc(-c3cccc(Cl)c3)n2Cc2ccco2)cc1	i	i	i	i	i	i	nt	nt
Cc1cc2cc(CNC(=O)c3ccc(S(=O)(=O)N4CCCCC4)cc3)ccc2[nH]1	i	i	i	i	18.3	i	i	i
CCCCCC(=O)Nc1ccc2oc(-c3cncc(Br)c3)nc2c1	i	i	i	i	15.8	i	i	i
CCc1ccc2[nH]c(C)c(CN3CCCCCC3)c(=O)c2c1	i	i	i	i	i	i	nt	nt
COc1ccc(C(=O)N(Cc2ccccc2)c2cccc(C)c2)cc1	i	i	i	i	17.1	i	i	i
O=C(CCS(=O)(=O)c1ccc(Cl)cc1)N1CCN(c2ccc(F)cc2)CC1	i	i	i	i	18.4	i	i	i
